Screens as filed in PubChem.
S100A4 MyoIIA: inhibitors of S100A4-myosin IIA peptide binding, primary screen, biochemical, fluorescence polarization, TAMRA-MyoIIA peptide; Protein S100-A4 (Homo sapiens), P26447; 360,000 compounds, 0.14% hits; inhibition, % at 10.7 µM;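 active = mean inhibition of at least 70% across replicates, with every replicate also reaching that level; inconclusive = mean inhibition reaches 70% but some replicates fall short; inactive = mean inhibition below 70%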
Target sequence (P26447 whole entry, looked up): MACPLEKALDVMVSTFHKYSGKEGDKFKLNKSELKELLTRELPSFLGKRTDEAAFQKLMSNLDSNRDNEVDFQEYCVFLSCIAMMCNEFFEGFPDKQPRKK
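Test system: S100A4 monomer protein; Medium: HEPES pH 7.2 with CaCl2, KCl, NaCl, DTT, Triton; Probe or stimulus: TAMRA-labelled myosin IIA heavy-chain peptide probe, 5 nM; Doses: one dose per compound; Times: polarization read 5 min after assay mix addition, stable 5–60 min; Benchmarks: neutral control DMSO, positive control TFP.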
CaV13 ICDI inh: Disruptors of the CACNA1D IQ motif to Ca2+-dependent inactivation inhibitor domain association, primary screening, Förster resonance energy transfer in intact living …; HEK cells, CFP/YFP FRET ICDI-IQ, plate reader, 10 min; percent FRET-ratio fall versus neutral wells; inhibition, % at 12.3 µM; 340,000 compounds, 0.098% hits; AID 743397;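 active = mean replicate inhibition of at least 30% and at least 1% of replicates passing that level; inconclusive = only one of the two criteria is met; inactive = neither criterion is met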;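 note: 0% = median of the neutral control wells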
AF4-AF9 inh: inhibitors of AF4 peptide binding to AF9, primary screen, biochemical, AlphaScreen, biotin-AF4 peptide, FLAG-AF9, single point; 350,000 compounds, 0.47% hits; Protein AF-9 (Homo sapiens), P42568; inhibition, % at 10 µM;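 active = every replicate reaching a set inhibition limit, whatever the replicate mean, cut at about 25% in these data; inconclusive = mean inhibition reaches that limit but some replicates miss it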;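 note: 0% = plate neutral control median and 100% = total signal loss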
DENV2 CPE: inhibitors of DENV2 cytopathic effect, primary screen, cell-based, plate reader, single concentration | DENV2-infected cells, cytopathic effect rescue | AID 651640, 2012 | 350,000 compounds, 1.7% hits | CPE inhibition, % at 9.99 µM; in the data active = CPE inhibition above about 20%, passing the limit was not always enough; inconclusive = no clear call, values can overlap the other calls; tested in BHK-21 cells;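 note: 0% = median of neutral control wells and 100% = median of positive control wells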
SIRT5 block: SIRT5 desuccinylase inhibitors, primary screen, biochemical, fluorescence imaging, single point, set 5; NAD-dependent protein deacylase sirtuin-5, mitochondrial (Homo sapiens), Q9NXA8; Purified SirT5, succinyl-peptide AMC, trypsin-coupled fluorescence; inhibition, % at 15 µM; 330,000 compounds, 1.1% hits; in the data active = inhibition above about 15%; inconclusive = no clear call, values can overlap the other calls
Target sequence (Q9NXA8 whole entry, looked up): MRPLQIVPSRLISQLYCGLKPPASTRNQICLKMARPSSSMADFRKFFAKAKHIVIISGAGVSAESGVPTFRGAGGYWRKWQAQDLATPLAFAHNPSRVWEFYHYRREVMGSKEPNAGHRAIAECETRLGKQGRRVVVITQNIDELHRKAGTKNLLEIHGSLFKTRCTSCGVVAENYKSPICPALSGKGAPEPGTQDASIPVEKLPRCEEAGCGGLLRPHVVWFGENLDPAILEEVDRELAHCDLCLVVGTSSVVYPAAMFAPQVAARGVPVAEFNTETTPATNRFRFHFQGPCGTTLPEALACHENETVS
An asterisk follows results filed as active; ? = inconclusive; . = no result shown; + = active, no number. Sampled rows, rich in hits. Any-hit rate of the full collection: about 2.7%.

SMILES	S100A4 MyoIIA	CaV13 ICDI inh	AF4-AF9 inh	DENV2 CPE	SIRT5 block
O=C(C[C@H]1C[C@H]2c3cc(NS(=O)(=O)c4ccc(F)cc4)ccc3O[C@H]2[C@H](CO)O1)NCc1ccccc1F	11	.	1	-4	4
Cc1ccc(-c2cc(=O)c3ccccc3[nH]2)cc1	-6	-10	-8	.	.
C[C@@H]1CCCCO[C@@H](CN(C)S(=O)(=O)c2ccc(Cl)cc2)[C@H](C)CN([C@H](C)CO)C(=O)c2cc(NS(C)(=O)=O)ccc2O1	-28	.	4	-2	3
COc1ccc2nc(C)cc(N/N=C/c3cccc(OC)c3O)c2c1	-5	-3	25*	-16	-2
CCOC(=O)C1=C(C)N(CCCCCC(=O)O)C(=O)NC1c1ccccc1OC(=O)c1cccs1 (configuration not stated)	1	-9	-6	47*	-1
Cc1ccc([C@@H]2[C@@H]3C(=O)N(c4ccccc4)C(=O)[C@@H]3[C@]3(C)C(=O)N(Cc4ccccc4)CC(=O)N23)o1	-9	-10	4	-17	-6
CO[C@@H]1CN(C)C(=O)c2ccc(NC(=O)c3ccccc3)cc2OC[C@@H](C)N(C(=O)CN(C)C)C[C@@H]1C	-4	.	2	8	-1
Cc1ccnc(NC(=O)C(Cc2ccccc2)NC(=O)c2ccccc2)c1 (configuration not stated)	2	-6	-2	38*	-2
C[C@@H]1CN([C@@H](C)CO)C(=O)c2cccc(N(C)C)c2O[C@H]1CN(C)C(=O)Nc1ccccc1	-48	.	-2	30*	3
COc1cc(/C=N/NC(=O)c2nonc2N)cc(OC)c1OC	1	-4	-3	-5	18*
COc1ccc(S(=O)(=O)N(C)C[C@H]2OCCCC[C@@H](C)Oc3ccc(NS(=O)(=O)c4cn(C)cn4)cc3C(=O)N([C@@H](C)CO)C[C@H]2C)cc1	6	.	-1	16	16*
C[C@@H]1CN([C@H](C)CO)C(=O)c2cc(C#Cc3cccnc3)cnc2O[C@@H]1CN(C)Cc1ccccc1	18	.	-2	.	5
C[C@@H]1CN([C@H](C)CO)C(=O)c2cc(NS(=O)(=O)c3cccs3)ccc2O[C@@H]1CN(C)Cc1ccc(Oc2ccccc2)cc1	-8	.	4	3	0
COc1ccc2c3c(n(C)c2c1)[C@H](CO)N(C(=O)C1CC1)CC31CN(Cc2ccccc2OC)C1	18	.	29*	-3	2
Cc1ccc(S(=O)(=O)Nc2ccc3c(c2)C(=O)N([C@@H](C)CO)C[C@H](C)[C@@H](CN(C)C(=O)Nc2ccc(C(F)(F)F)cc2)O3)cc1	4	.	-2	?	16*
COc1ccc(S(=O)(=O)Nc2ccc3c(c2)C(=O)N([C@H](C)CO)C[C@@H](C)[C@@H](CN(C)CC2CCCCC2)OCCCC[C@H](C)O3)cc1	.	.	.	0	.
CCCNC(=O)C[C@H]1CC[C@@H]2[C@@H](COc3ccc(NC(=O)COC)cc3C(=O)N2C)O1	.	.	.	15	.
O=C(N/N=C/c1ccc(O)cc1O)NC12CC3CC(CC(C3)C1)C2	-2	-20	-2	50*	1
O=C(O)C(Cc1ccccc1)NS(=O)(=O)c1ccc(Cl)cc1 (configuration not stated)	2	-4	-2	-3	2
C[C@@H]1CCCCO[C@H](CN(C)C)[C@@H](C)CN([C@H](C)CO)C(=O)c2cc(NS(=O)(=O)c3cccs3)ccc2O1	9	.	-1	-10	-1
O=S(=O)(c1ccccc1)N1CCCCN2[C@@H](CO)[C@H](c3ccc(-c4ccccc4F)cc3)[C@@H]2C1	.	.	.	-3	-2
CN(C)C(=O)c1cccc(-c2ccc([C@H]3[C@H]4CN(C(=O)CC5CC5)CC(=O)N4[C@H]3CO)cc2)c1	-2	.	7	21*	1
C[C@H](CO)N1C[C@H](C)[C@H](CN(C)Cc2ccc(C(F)(F)F)cc2)OCCCC[C@H](C)Oc2ccc(NC(=O)Nc3ccc(C(F)(F)F)cc3)cc2C1=O	.	.	.	-25	.
C[C@@H]1CN([C@H](C)CO)C(=O)Cc2cc(NC(=O)Cn3cnnn3)ccc2O[C@@H]1CN(C)S(=O)(=O)c1ccccc1	6	.	-2	2	0
Cc1cc(C(=O)Nc2cccc3c2O[C@H](CN(C)Cc2ccncc2)[C@@H](C)CN([C@@H](C)CO)C3=O)n(C)n1	4	.	-2	-6	4
SMILES	S100A4 MyoIIA	CaV13 ICDI inh	AF4-AF9 inh	DENV2 CPE	SIRT5 block
CC(C)(C)OC(=O)N1CCC(NC(=O)c2nc[nH]c2C(=O)NC2CCN(C(=O)OC(C)(C)C)CC2)CC1	1	-5	5	-7	-8
S=C(NCC1CCCO1)N1CCN(Cc2ccccc2Cl)CC1 (configuration not stated)	2	+	0	-2	5
Oc1ccc(Cl)cc1C=NCCc1ccccc1	-2	-18	0	2	.
COC(=O)[C@@]1(Cc2ccc(F)cc2)[C@H]2c3cc(C(=O)N(C)C)n(CCF)c3C[C@H]2CN1C(=O)c1ccccc1	7	-8	7	3	.
CC(NC(=O)c1c(N)[nH]c(C(=O)c2ccc(Cl)cc2)c1-c1ccc(Br)cc1)c1cccc2ccccc12 (configuration not stated)	-4	-17	.	39*	-2
C[C@@H]1CCCCO[C@H](CN(C)C(=O)C2CCCCC2)[C@H](C)CN([C@@H](C)CO)C(=O)c2cc(NS(=O)(=O)c3ccc(Cl)cc3)ccc2O1	6	.	5	10	12
O=C(Cc1cccc(NC(=O)C2CCCN(C(=O)C3CC3)C2)c1)Nc1cccc(C(=O)N2CCCCC2)c1 (configuration not stated)	14	-6	-3	59*	0
COc1ccccc1-c1ccc([C@@H]2[C@@H](C#N)N(C(=O)C3CCCCC3)[C@@H]2CO)cc1	-8	.	-1	-8	2
Cc1noc(C)c1NC(=O)N(C)C[C@@H]1OCCCC[C@H](C)Oc2ccc(NS(=O)(=O)c3cccs3)cc2C(=O)N([C@@H](C)CO)C[C@H]1C	-12	.	0	22*	-2
CC(C)c1cccc(C(C)C)c1NC(=O)CCl	2	1	1	16	16*
C[C@H]1CN([C@@H](C)CO)C(=O)c2cc(-c3ccc(C#N)cc3)cnc2O[C@@H]1CN(C)C(=O)Nc1ccc(C(F)(F)F)cc1	51	.	-1	3	19*
Nc1c(/C=C2/C=CC(=O)C(O)=C2)c(=O)nc2sc(CC(=O)N3CCCCC3)nn12	-2	-3	-1	3	43*
N/C(=N\OC(=O)Nc1ccccc1)c1ncc([N+](=O)[O-])s1	-6	-20	-3	33*	.
O=C(c1ccccn1)N1CC2(C1)[C@H](c1ccccc1)[C@H](CO)N2Cc1ccc(F)cc1	-7	.	-1	4	-3
N#CC1(NC(=O)CSc2ccccn2)CCCCC1	-8	-6	-4	111*	-2
